Results of several laboratories.

SMILES | assay | system | setting | solubility
CCCCCCC#Cc1cncc(-c2nnc(SCc3cc([N+](=O)[O-])cc([N+](=O)[O-])c3)n2C)c1 |  | PBS |  | < 1.6 µM
O=C(CCCN1CCC2(CC1)C(=O)NCN2c1ccccc1)N(CC1CCCCC1)c1ccccc1 |  | PBS | 24 h, pH 7.4, 37 °C | 626 µM
CC(=O)N[C@@H](CC(N)=O)C(=O)N[C@@H](CCCNC(=N)N)C(=O)N[C@@H](CC(C)C)C(=O)N[C@H]1CSSC[C@@H](C(=O)N[C@H](C(N)=O)[C@@H](C)O)NC(=O)[C@H](CCCNC(=N)N)NC(=O)[C@H](Cc2c[nH]cn2)NC(=O)[C@H](Cc2cccc3ccccc23)NC(=O)CNC(=O)[C@H](Cc2c[nH]c3ccccc23)NC(=O)[C@H](CC(=O)O)NC(=O)[C@H](CCC(N)=O)NC(=O)[C@H](Cc2cccc3ccccc23)NC(=O)[C@H](C(C)C)NC1=O |  | PBS | pH 7.4 | 300 µg/mL
COc1ccc(NC(=O)N2CCCCN3[C@H](CN(C)C)[C@H](c4ccc(C#Cc5ccccc5)cc4)[C@@H]3C2)cc1 |  | aqueous buffer | pH 1 | 155 µM
CC[C@H](C)[C@H](NC(C)=O)C(=O)N[C@H]1CSSC[C@@H](C(=O)N[C@H](C(N)=O)[C@@H](C)O)NC(=O)[C@H](CCCNC(=N)N)NC(=O)[C@H](Cc2cnc[nH]2)NC(=O)[C@H](Cc2cccc3ccccc23)NC(=O)CNC(=O)[C@H](Cc2c[nH]c3ccccc23)NC(=O)[C@H](CC(=O)O)NC(=O)[C@H](CCC(N)=O)NC(=O)[C@H](Cc2cn(C)c3ccccc23)NC(=O)[C@H](C(C)C)NC1=O |  | PBS | pH 7.4 | 110 µg/mL
Clc1ccc(CSc2nnc(-c3ccccn3)n2Cc2ccco2)cc1Cl |  | aqueous buffer | pH 6.2 | 0.29 µg/mL
CCc1cc(OC)cc2c(/C=N/NC(=N)NCCc3ccc(C#N)cc3)c[nH]c12 |  | PBS | 2 h, pH 7.4 | 55.5 µM
CNC(=O)O[C@@H](C)/C=C\C(=O)N[C@H]1CC[C@@H](C/C=C(C)/C=C/[C@@H]2C[C@]3(CO3)CC(C)(C)O2)CC1 | HPLC | PBS |  | 45 µM
CCCSc1ccc2nc(NC(=O)OC)[nH]c2c1 |  | water | 24 h | < 1 µg/mL
CC[C@H](C)[C@H](NC(=O)[C@H](CO)NC(=O)[C@H](CCCNC(=N)N)NC(C)=O)C(=O)N[C@H]1CSSC[C@@H](C(=O)N[C@H](C(N)=O)[C@@H](C)O)NC(=O)[C@H](CCCNC(=N)N)NC(=O)[C@H](Cc2c[nH]cn2)NC(=O)[C@H](Cc2cccc3ccccc23)NC(=O)CNC(=O)[C@H](Cc2c[nH]c3ccccc23)NC(=O)[C@H](CC(=O)O)NC(=O)[C@H](CCC(N)=O)NC(=O)[C@H](Cc2cccc3ccccc23)NC(=O)[C@H](C(C)C)NC1=O |  | PBS | pH 7.4 | 200 µg/mL
COc1cc([C@@H]2c3cc4c(cc3[C@H](O)[C@H]3COC(=O)[C@H]23)OCO4)cc(OC)c1OC |  | water |  | 2200 µg/mL
CC[C@H](C)[C@H](NC(=O)[C@H](CO)NC(=O)[C@H](CCCNC(=N)N)NC(C)=O)C(=O)N[C@H]1CSSC[C@@H](C(=O)N[C@H](C(N)=O)[C@@H](C)O)NC(=O)[C@H](CCCNC(=N)N)NC(=O)[C@H](Cc2c[nH]cn2)NC(=O)[C@H](C)NC(=O)CNC(=O)[C@H](Cc2c[nH]c3ccccc23)NC(=O)[C@H](CC(=O)O)NC(=O)[C@H](CCC(N)=O)NC(=O)[C@H](Cc2ccc3ccccc3c2)NC(=O)[C@H](C(C)C)NC1=O |  | PBS | pH 7.4 | 2170 µg/mL
O=C1C=C(N(Cc2ccc(Cl)nc2)CC(F)F)CO1 |  | methanol | 20 °C | > 250000 µg/mL
